Assay outcomes from PubChem.
The list is not random: actives were taken first. Their share in the collection is about 3.1%.
ADAM17 inh – inhibitors of human ADAM17 | inhibition, % at 6.95 µM | AID 720648 | actives 0.83% (n = 370,000) | recombinant ADAM17, EDANS/DABCYL FRET peptide cleavage | P78536;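 active = inhibition above the mean of compounds lying between control limits plus 3 SD, set per campaign, cut at about 8.5% in these data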;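 note: 0% = DMSO-only wells as the low control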
MPTP block – blocks calcium-induced mitochondrial swelling | isolated mouse mitochondria, Ca2+ swelling absorbance, 30 min | inhibition, % at 10 µM | actives 1.4% (n = 360,000) | AID 602449;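 active = inhibition of 50% or more, scaled per plate between neutral and stimulator controls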;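 note: 0% = DMSO wells given calcium and 100% = 1 mM EGTA wells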
aDG glyco act – increases alpha dystroglycan glycosylation. activation, % at 10 µM. AID 624168. actives 0.22% (n = 360,000). Pro5-aDG cells, alpha-DG glycosylation AlphaScreen (IIH6); 0% Pro5, 100% B10-LARGE cell signal;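 active = activation of at least 8% versus controls, or a plate z-score of at least 8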;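 note: Pro5 are CHO cells carrying HIG-tagged alpha-DG that lacks glycosylation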
V-ATPase pH – regulators of yeast V-ATPase proton transport; S. cerevisiae, pHLuorin cytosolic pH fluorescence; response, % at 10 µM; actives 0.37% (n = 350,000); AID 504577; in the data active = response mostly above about 7.3%, no sharp cut-off; inactive = mostly below about 5.4%; note: actives read high
Hep lipid drop – hepatic lipid droplet formation modulation; AML12 mouse hepatocytes, oleate lipid droplets, BODIPY imaging; inhibition, % at 6.5 µM; actives 0.4% (n = 240,000); AID 1656;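 active = lipid droplet intensity inhibited by at least 50%, with more than 500 cells counted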
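System: AML12 hepatocytes (mouse). Probe or stimulus: oleic acid at 100 µM to induce lipid droplet formation. Times: overnight treatment with compound plus oleate. Detection: Image-based BODIPY and DAPI two-channel analysis. Evaluation: percent inhibition of filter-corrected integrated lipid droplet intensity per well.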
ADAM10 inh – inhibitors of human ADAM10. O14672. recombinant ADAM10, EDANS/DABCYL FRET peptide cleavage, 3 h. inhibition, % at 7 µM. actives 0.62% (n = 370,000);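 active = inhibition above a per-campaign cutoff equal to the mean of compounds falling between control-based bounds plus 3 SD, cut at about 20% in these data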;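 note: 0% = DMSO wells while the 100% control is not disclosed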
Target sequence (O14672 214-748 limits assumed): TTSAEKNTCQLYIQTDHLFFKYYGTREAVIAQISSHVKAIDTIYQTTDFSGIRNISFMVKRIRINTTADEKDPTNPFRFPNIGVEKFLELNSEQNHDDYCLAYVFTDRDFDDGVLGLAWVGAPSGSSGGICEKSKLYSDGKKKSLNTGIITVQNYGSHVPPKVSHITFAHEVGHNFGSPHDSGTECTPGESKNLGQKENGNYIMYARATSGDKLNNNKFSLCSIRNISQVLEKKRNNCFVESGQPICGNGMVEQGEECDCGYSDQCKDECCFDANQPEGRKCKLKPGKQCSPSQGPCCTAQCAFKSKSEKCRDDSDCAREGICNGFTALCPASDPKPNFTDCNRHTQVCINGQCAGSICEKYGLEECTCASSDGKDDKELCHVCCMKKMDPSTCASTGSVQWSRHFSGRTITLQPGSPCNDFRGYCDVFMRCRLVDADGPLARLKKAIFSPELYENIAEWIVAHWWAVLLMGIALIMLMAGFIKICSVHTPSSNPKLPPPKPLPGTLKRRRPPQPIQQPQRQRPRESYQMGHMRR
Rh123 counter – Rhodamine 123 counter-screen of mitochondrial pore hits; isolated mitochondria, membrane potential, Rhodamine 123 fluorescence; shares compounds with MPTP block; actives 78% (n = 5,000); inhibition, % at 10 µM; in the data active = inhibition above about 22%;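 note: 0% = DMSO vehicle and 100% = positive control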
MPTP swell DR – MPTP inhibition, dose response swelling confirmation; shares compounds with MPTP block; isolated mitochondria swelling, absorbance; IC50, µM; actives 58% (n = 780); AID 651561; in the data active = IC50 below about 20 µM
MPTP counter DR – counter-screen for mitochondrial permeability transition pore inhibitors, dose response | shares compounds with MPTP block | AID 651564 | actives 49% (n = 780) | IC50, µM | isolated mitochondria counterscreen, fluorescence read-out; in the data active = IC50 below about 80 µM
Active calls of the source: *; i = inactive; . = no result given.

SMILES	ADAM17 inh	MPTP block	aDG glyco act	V-ATPase pH	Hep lipid drop	ADAM10 inh	Rh123 counter	others
N#C/C(=C(/O)c1cc2ccccc2o1)c1nc2ccccc2s1	-3	98*	0	-1	-38	9	78*
CCCC1=NN2C(=N)/C(=C\c3cc(C)n(-c4cccc(C)c4)c3C)C(=O)N=C2S1	-4	52*	0	4	-8	-8	5	MPTP swell DR=i;MPTP counter DR=>80
COc1ccc(Nc2sc(C(=O)c3ccc(Cl)cc3)c(N)c2C(=O)Nc2ccccc2OC)cc1	0	68*	1	3	-20	-1	75*
COc1ccc(NS(=O)(=O)c2ccc(N3CCCCC3)c(N)c2)cc1	5	90*	5	-1	.	-8	87*
S=C(NCc1ccc2c(c1)OCO2)NC1CCN(Cc2ccccc2)CC1	1	74*	0	1	-3	1	4	MPTP swell DR=11*;MPTP counter DR=54*
CN(C)CCN(C(=O)/C=C/c1cccs1)c1nc2c(F)cc(F)cc2s1	-2	102*	0	-5	-18	-11	-10
Cc1nonc1NC(=O)CSc1nc(C2CCCCC2)nc2ccccc12	1	40	0	1	.	5	.
CCCCCCN1C[C@@H](n2cc(C3CC3)nn2)[C@H](O)C[C@@H]1c1ccc(C)cc1	3	-1	0	0	.	1	.
COC(=O)C1CCCCN1C(=O)c1cc(COc2cccc3cnccc23)on1 (stereo unspecified)	-44	93*	2	0	-24	-126	100*
CN1CCN(c2ccc(NC(=O)c3cccc(OCc4ccccc4)c3)cc2)CC1	-1	107*	1	-2	-3	2	-17	MPTP swell DR=6.6*;MPTP counter DR=>80
Cc1cccc(NC(=O)Nc2ccc3c(c2)CCC3)c1	0	80*	1	0	0	-4	77*
CNC(=S)Nc1ccc(OC(F)(F)F)cc1	-1	42	0	-3	1	-2	.
CN(C)S(=O)(=O)c1ccc(Cl)c(C(=O)Nc2ccccc2[N+](=O)[O-])c1	2	-1	0	1	41	-1	.
COc1ccccc1CCC[C@H](CCS(=O)(=O)C(C)C)CC1CCCCC1	-2	.	.	.	.	-11	.
COC(=O)c1cc(C2(c3c[nH]c4ccccc34)CCN(C(=O)OC(C)(C)C)CC2)n2ccccc12	-215	.	.	.	.	-458	.
CC(C)(C)C(=O)NC(NC(=S)Nc1sc2c(c1C#N)CCCC2)C(Cl)(Cl)Cl (stereo unspecified)	-2	94*	0	-2	.	0	53*
Cc1ccc(-c2noc(CCC(=O)NCC3CCN(Cc4cccc(C)c4)CC3)n2)cc1	-3	67*	3	-8	-1	-5	7	MPTP swell DR=8.8*;MPTP counter DR=24*
Cc1ccc(C)c(NC(=O)C2CCCN2S(=O)(=O)c2cccnc2)c1 (stereo unspecified)	0	.	.	.	.	1	.
CCN(CC)c1nc(C)nc2c1nnn2Cc1ccccc1	-2	.	.	.	.	-2	.
Cc1ccc(S(=O)(=O)Nc2cc(C(=O)O)ccc2N2CCC(C)CC2)cc1C	-4	.	.	.	.	-7	.
Cc1ccc(S(=O)(=O)n2nccc2-c2c(-c3ccc(Cl)cc3)noc2C)cc1	3	13	0	1	-8	4	.
CC(=O)N(C1=C(N2CCOCC2)C(=O)c2ccccc2C1=O)c1ccc(C(=O)O)cc1	-7	4	0	6	-1	-9	.
CCOC(=O)N1CCN(S(=O)(=O)c2ccc(C(=O)N(CCCN(C)C)c3nc4c(F)cc(F)cc4s3)cc2)CC1	-3	51*	0	1	.	-6	-9	MPTP swell DR=19*;MPTP counter DR=>80
